Measured values from ChEMBL document CHEMBL1123181 (J Med Chem, 1986).

Key:
[1] = target: Angiotensin-converting enzyme (Rattus norvegicus) (UniProt P47820); experiment: The time to 50% recovery of the angiotensin I response was measured after po administration at 1.5 mg/kg
[2] = target: Angiotensin-converting enzyme (Rattus norvegicus) (UniProt P47820); experiment: Percentage inactivation of the angiotensin I induced vasopressor response in normotensive conscious rats after po administration at dose 1.5 mg/kg; 20-34
[3] = target: T1, Angiotensin-converting enzyme (Oryctolagus cuniculus, UniProt P12822); experiment: In vitro inhibition of Angiotensin I converting enzyme activity in rabbit lung; format: tissue-based; settings: read-out: I50
T1 sequence (P12822 whole entry): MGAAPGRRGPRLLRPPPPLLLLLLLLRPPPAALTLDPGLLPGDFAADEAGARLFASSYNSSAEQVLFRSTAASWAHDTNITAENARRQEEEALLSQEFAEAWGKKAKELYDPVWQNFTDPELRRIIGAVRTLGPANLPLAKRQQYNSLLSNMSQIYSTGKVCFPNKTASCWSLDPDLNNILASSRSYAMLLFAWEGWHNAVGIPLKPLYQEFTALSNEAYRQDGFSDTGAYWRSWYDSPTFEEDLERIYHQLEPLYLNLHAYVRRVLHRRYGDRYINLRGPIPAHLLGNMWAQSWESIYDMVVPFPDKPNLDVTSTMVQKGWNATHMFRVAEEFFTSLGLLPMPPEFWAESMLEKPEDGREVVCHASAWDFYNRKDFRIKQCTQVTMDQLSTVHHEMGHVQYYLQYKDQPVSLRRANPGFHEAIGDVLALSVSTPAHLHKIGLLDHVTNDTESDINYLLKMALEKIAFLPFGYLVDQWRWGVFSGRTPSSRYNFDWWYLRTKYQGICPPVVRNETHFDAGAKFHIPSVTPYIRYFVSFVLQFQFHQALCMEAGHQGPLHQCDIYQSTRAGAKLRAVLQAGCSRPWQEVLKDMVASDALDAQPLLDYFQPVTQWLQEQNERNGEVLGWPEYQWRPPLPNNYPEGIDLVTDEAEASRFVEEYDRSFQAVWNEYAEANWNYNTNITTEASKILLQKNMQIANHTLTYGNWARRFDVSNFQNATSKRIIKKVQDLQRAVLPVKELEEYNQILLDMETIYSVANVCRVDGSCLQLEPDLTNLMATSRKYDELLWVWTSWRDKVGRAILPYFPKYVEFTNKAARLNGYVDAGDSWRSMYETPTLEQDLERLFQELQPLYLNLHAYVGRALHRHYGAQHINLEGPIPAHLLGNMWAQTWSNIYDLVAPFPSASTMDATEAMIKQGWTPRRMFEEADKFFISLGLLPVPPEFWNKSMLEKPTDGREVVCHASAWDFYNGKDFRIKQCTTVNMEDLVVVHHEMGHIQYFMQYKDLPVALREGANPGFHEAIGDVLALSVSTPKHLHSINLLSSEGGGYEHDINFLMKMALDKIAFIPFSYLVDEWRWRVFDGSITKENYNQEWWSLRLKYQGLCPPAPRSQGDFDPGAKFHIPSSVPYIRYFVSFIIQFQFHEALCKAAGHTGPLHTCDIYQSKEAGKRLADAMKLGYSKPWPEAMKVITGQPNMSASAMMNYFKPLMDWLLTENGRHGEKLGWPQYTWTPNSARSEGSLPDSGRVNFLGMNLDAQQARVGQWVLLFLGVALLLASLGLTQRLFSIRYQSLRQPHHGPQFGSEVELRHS

[4] = target: Angiotensin-converting enzyme (Rattus norvegicus) (UniProt P47820); experiment: The time to 50% recovery of the angiotensin I response was measured after po administration at 1.5 mg/kg; 20-80
[5] = target: Angiotensin-converting enzyme (Rattus norvegicus) (UniProt P47820); experiment: Percentage inactivation of the angiotensin I induced vasopressor response in normotensive conscious rats after po administration at dose 1.5 mg/kg; 43-64
[6] = target: T1, Angiotensin-converting enzyme; experiment: In vitro inhibition of Angiotensin I converting enzyme activity at pH 8.5 in rabbit lung; format: tissue-based; settings: read-out: I50
[7] = target: Angiotensin-converting enzyme (Rattus norvegicus) (UniProt P47820); experiment: Percentage inactivation of the angiotensin I induced vasopressor response in normotensive conscious rats after po administration at dose 1.5 mg/kg; 17-24; settings: at 1.5 mg/kg
[8] = target: Angiotensin-converting enzyme (Rattus norvegicus) (UniProt P47820); experiment: Percentage inactivation of the angiotensin I induced vasopressor response in normotensive conscious rats after po administration at dose 0.3 mg/kg; 15-17; settings: at 0.3 mg/kg
[9] = target: Angiotensin-converting enzyme (Rattus norvegicus) (UniProt P47820); experiment: The time to 50% recovery of the angiotensin I response was measured after po administration at 0.3 mg/kg
[10] = target: Angiotensin-converting enzyme (Rattus norvegicus) (UniProt P47820); experiment: Percentage inactivation of the angiotensin I induced vasopressor response in normotensive conscious rats after po administration at dose 0.058 mg/kg; 65-70
Rattus norvegicus [11] = experiment: Maximum percent change in mean arterial pressure by the compound over control after po administration at 30 mg/kg dosage; format: functional, Artery
Procedure, shortened: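 Spontaneously hypertensive rats kept on a sodium-deficient diet received the agent orally. Value = maximum % change in mean arterial pressure over control. Duration = time outside a control area, defined as the means ±2 SD of arterial pressure and heart rate readings from 45 control rats.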

Rattus norvegicus [12] = experiment: Time taken by the compound to change arterial pressure outside the control area at a dose of 30mg/kg, po; format: functional, Artery
[13] = target: T1, Angiotensin-converting enzyme; experiment: Inhibition of the activity of rabbit lung Angiotensin I converting enzyme
Procedure, shortened: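 Rabbit lung acetone-powder ACE, crude and dialyzed. Enzyme was added to substrate ± inhibitor and the reaction stopped with HCl after 10 min. Hippuric acid was extracted into AcOEt and read at 228 nm.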

[14] = target: Angiotensin-converting enzyme (Rattus norvegicus) (UniProt P47820); experiment: Percentage inactivation of the angiotensin I induced vasopressor response in normotensive conscious rats after po administration at dose 0.08 mg/kg; 80-85
[15] = target: Angiotensin-converting enzyme (Rattus norvegicus) (UniProt P47820); experiment: The time to 50% recovery of the angiotensin I response was measured after po administration at 0.30 mg/kg
[16] = target: Angiotensin-converting enzyme (Rattus norvegicus) (UniProt P47820); experiment: The time to 50% recovery of the angiotensin I response was measured after po administration at 0.15 mg/kg; 30-100
[17] = target: Angiotensin-converting enzyme (Rattus norvegicus) (UniProt P47820); experiment: Percentage inactivation of the angiotensin I induced vasopressor response in normotensive conscious rats after po administration at dose 0.15 mg/kg; 64-100
[18] = target: Angiotensin-converting enzyme (Rattus norvegicus) (UniProt P47820); experiment: Percentage inactivation of the angiotensin I induced vasopressor response in normotensive conscious rats after po administration at dose 0.15 mg/kg; 85-96
[19] = target: Angiotensin-converting enzyme (Rattus norvegicus) (UniProt P47820); experiment: The time to 50% recovery of the angiotensin I response was measured after po administration at 0.15 mg/kg; 60-140
[20] = target: Angiotensin-converting enzyme (Rattus norvegicus) (UniProt P47820); experiment: Percentage inactivation of the angiotensin I induced vasopressor response in normotensive conscious rats after po administration at dose 0.15 mg/kg; 24-49
[21] = target: Angiotensin-converting enzyme (Rattus norvegicus) (UniProt P47820); experiment: The time to 50% recovery of the angiotensin I response was measured after po administration at 1.5 mg/kg; 30-50
[22] = target: Angiotensin-converting enzyme (Rattus norvegicus) (UniProt P47820); experiment: The time to 50% recovery of the angiotensin I response was measured after po administration at 0.15 mg/kg; 10-30
[23] = target: Angiotensin-converting enzyme (Rattus norvegicus) (UniProt P47820); experiment: Percentage inactivation of the angiotensin I induced vasopressor response in normotensive conscious rats after po administration at dose 1.50 mg/kg; 73-79
[24] = target: Angiotensin-converting enzyme (Rattus norvegicus) (UniProt P47820); experiment: Percentage inactivation of the angiotensin I induced vasopressor response in normotensive conscious rats after po administration at dose 1.5 mg/kg; 3-5
[25] = target: Angiotensin-converting enzyme (Rattus norvegicus) (UniProt P47820); experiment: The time to 50% recovery of the angiotensin I response was measured after po administration at 1.5 mg/kg; 20-50
[26] = target: Angiotensin-converting enzyme (Rattus norvegicus) (UniProt P47820); experiment: Percentage inactivation of the angiotensin I induced vasopressor response in normotensive conscious rats after po administration at dose 1.5 mg/kg; 14-21
[27] = target: Angiotensin-converting enzyme (Rattus norvegicus) (UniProt P47820); experiment: The time to 50% recovery of the angiotensin I response was measured after po administration at 1.5 mg/kg; 0-30
[28] = target: Angiotensin-converting enzyme (Rattus norvegicus) (UniProt P47820); experiment: Percentage inactivation of the angiotensin I induced vasopressor response in normotensive conscious rats after po administration at dose 1.5 mg/kg; 0-29
[29] = target: Angiotensin-converting enzyme (Rattus norvegicus) (UniProt P47820); experiment: The time to 50% recovery of the angiotensin I response was measured after po administration at 1.5 mg/kg; 10-60
[30] = target: Angiotensin-converting enzyme (Rattus norvegicus) (UniProt P47820); experiment: Percentage inactivation of the angiotensin I induced vasopressor response in normotensive conscious rats after po administration at dose 1.5 mg/kg; 14-16

Angiotensin-converting enzyme (Rattus norvegicus), sequence (P47820 whole entry, looked up): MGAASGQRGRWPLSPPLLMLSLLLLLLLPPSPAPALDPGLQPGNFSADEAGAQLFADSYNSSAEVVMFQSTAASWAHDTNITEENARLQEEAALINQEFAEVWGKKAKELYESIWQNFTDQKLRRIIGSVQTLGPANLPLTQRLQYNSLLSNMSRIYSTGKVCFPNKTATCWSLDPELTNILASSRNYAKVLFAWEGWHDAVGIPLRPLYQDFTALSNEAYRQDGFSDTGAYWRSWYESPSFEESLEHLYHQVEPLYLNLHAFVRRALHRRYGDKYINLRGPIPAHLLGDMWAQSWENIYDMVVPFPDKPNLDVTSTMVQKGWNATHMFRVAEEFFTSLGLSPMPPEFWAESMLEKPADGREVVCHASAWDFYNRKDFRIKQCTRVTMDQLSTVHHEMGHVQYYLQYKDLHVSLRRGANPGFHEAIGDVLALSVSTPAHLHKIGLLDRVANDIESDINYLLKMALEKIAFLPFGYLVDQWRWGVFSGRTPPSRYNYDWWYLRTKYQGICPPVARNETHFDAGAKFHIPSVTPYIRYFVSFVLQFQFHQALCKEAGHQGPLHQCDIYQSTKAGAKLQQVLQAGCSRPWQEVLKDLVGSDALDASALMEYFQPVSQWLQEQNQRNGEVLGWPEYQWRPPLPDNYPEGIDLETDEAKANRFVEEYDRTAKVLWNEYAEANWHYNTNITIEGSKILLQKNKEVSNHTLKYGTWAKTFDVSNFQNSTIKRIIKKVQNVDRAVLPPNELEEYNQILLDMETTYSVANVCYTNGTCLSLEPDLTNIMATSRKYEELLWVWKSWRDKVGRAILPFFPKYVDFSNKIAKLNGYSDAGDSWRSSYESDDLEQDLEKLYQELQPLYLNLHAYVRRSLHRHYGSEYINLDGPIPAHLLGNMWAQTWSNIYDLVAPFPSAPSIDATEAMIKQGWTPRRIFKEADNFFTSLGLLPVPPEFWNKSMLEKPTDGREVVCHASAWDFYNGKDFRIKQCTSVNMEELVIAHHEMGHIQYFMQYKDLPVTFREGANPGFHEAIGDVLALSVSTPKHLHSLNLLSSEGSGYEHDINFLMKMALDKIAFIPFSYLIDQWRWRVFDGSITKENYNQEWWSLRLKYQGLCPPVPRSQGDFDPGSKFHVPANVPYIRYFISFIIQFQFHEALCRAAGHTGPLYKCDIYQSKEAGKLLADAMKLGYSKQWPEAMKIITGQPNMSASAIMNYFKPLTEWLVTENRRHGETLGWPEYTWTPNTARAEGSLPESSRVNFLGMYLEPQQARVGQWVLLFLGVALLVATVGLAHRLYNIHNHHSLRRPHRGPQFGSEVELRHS

| IC50 [3] | IC50 [6] | IC50 [13] | SMILES | other results |
| --- | --- | --- | --- | --- |
| 90000 nM | – | – | CC1SC(=O)C(C)(C)N(C2CCCC2)C1=O (stereo not given) | Duration [1]: 20 min; inhibition [2]: 20% |
| 47 nM | 58 nM | – | CC1CSC(=O)[C@@H]2CSCN2C1=O (stereo not given in full) | Duration [4]: 20 min; inhibition [5]: 43% |
| 33000 nM | – | – | CC1SC(=O)[C@@H]2CCCN2C1=O (stereo not given in full) | Duration [1]: 10 min; inhibition [7]: 17% |
| – | – | – | C[C@H]1CSC(=O)[C@@H]2Cc3ccccc3CN2C1=O (mixture of isomers) | inhibition [8]: 15%; Duration [9]: 10 min |
| – | 17 nM | – | C[C@H](CSC(=O)C(C)(C)C)C(=O)N(CC(=O)O)C1CCCC1 [PIVOPRIL] | inhibition [10]: 50%; MAP (Rattus norvegicus [11]): -30%; Duration [9]: 60 min; Duration (Rattus norvegicus [12]): >24 h |
| – | – | > 100000 nM | CC(=O)SC(C)C(=O)N1C(C(=O)O)C(C)(C)SC1(C)C (stereo not given) | – |
| – | – | 510 nM | CC(=O)SC(C)C(=O)N(CC(=O)O)C1CCCC1 (stereo not given) | – |
| – | – | – | CCOC(=O)[C@H](CCc1ccccc1)N[C@@H](C)C(=O)N1CCC[C@H]1C(=O)O | MAP (Rattus norvegicus [11]): -38%; inhibition [14]: 50%; Duration [15]: 210 min; Duration (Rattus norvegicus [12]): >24 h |
| 26 nM | 17 nM | – | C[C@@H]1CSC(=O)[C@@H]2CCCN2C1=O | Duration [16]: 30 min; inhibition [17]: 64% |
| – | – | > 100000 nM | CC(=O)SC(C)C(=O)N1Cc2ccccc2CC1(C)C(=O)O (stereo not given) | – |
| – | – | 180 nM | CC(=O)SC(C)C(=O)N(CC(=O)O)c1ccc(C)cc1 (stereo not given) | – |
| – | – | 57 nM | CC(S)C(=O)N(CC(=O)O)C1CCCC1 (stereo not given) | – |
| 12 nM | 25 nM | – | CC1CSC(=O)CN(C2CC3CCC2C3)C1=O (stereo not given) | inhibition [18]: 85%; Duration [19]: 60 min |
| – | – | 6800 nM | CC(S)C(=O)N(C1CCCC1)C(C)C(=O)O (stereo not given) | – |
| 150 nM | 57 nM | – | CC1SC(=O)CN(C2CCCC2)C1=O (stereo not given) | inhibition [20]: 24%; Duration [21]: 30 min; Duration [22]: 10 min; inhibition [23]: 73% |
| 27000 nM | 6800 nM | – | CC1SC(=O)C(C)N(C2CCCC2)C1=O (stereo not given) | inhibition [24]: 3% |

| IC50 [3] | IC50 [6] | IC50 [13] | SMILES | other results |
| --- | --- | --- | --- | --- |
| 18 nM | 45 nM | – | CC1CSC(=O)[C@@H]2Cc3ccccc3CN2C1=O (stereo not given in full) | – |
| – | – | 1700 nM | CC(=O)S[C@@H](C)C(=O)N1CSC[C@H]1C(=O)O | – |
| – | – | 10000 nM | CC(S)C(=O)N1CSC[C@H]1C(=O)O (stereo in doubt; 37b(R,R)) | – |
| – | – | 21000 nM | CC(S)C(=O)N1C(C(=O)O)C(C)(C)SC1(C)C (stereo not given) | – |
| > 100000 nM | 21000 nM | – | CC1SC(=O)C2N(C1=O)C(C)(C)SC2(C)C (stereo not given) | Duration [25]: 20 min; inhibition [26]: 14% |
| – | – | 140 nM | CC(S)C(=O)N1CSC[C@H]1C(=O)O (stereo in doubt; 37b(S,R)) | – |
| – | – | 95000 nM | CC(=O)SC(C)C(=O)N(C1CCCC1)C(C)(C)C(=O)O (stereo not given) | – |
| 50000 nM | 15000 nM | – | CC1CSC(=O)C2N(C1=O)C(C)(C)SC2(C)C (stereo not given) | Duration [27]: 0 min; inhibition [28]: 0% |
| – | – | 6800 nM | CC(=O)SC(C)C(=O)N(C1CCCC1)C(C)C(=O)O (stereo not given) | – |
| – | – | 37000 nM | CC(=O)S[C@H](C)C(=O)N1CSC[C@H]1C(=O)O | – |
| – | – | – | C[C@H](CS)C(=O)N1CCC[C@H]1C(=O)O [CAPTOPRIL] | MAP (Rattus norvegicus [11]): -30% |
| 800 nM | – | – | C[C@H]1CSC(=O)[C@@H]2Cc3ccccc3CN2C1=O | – |
| > 100000 nM | > 100000 nM | – | C[C@@H]1SC(=O)[C@@]2(C)Cc3ccccc3CN2C1=O | Duration [29]: 10 min; inhibition [30]: 14% |
| 1900 nM | 1900 nM | – | CC1SC(=O)CNC1=O (stereo not given) | – |
| – | – | 26 nM | Cc1ccc(N(CC(=O)O)C(=O)C(C)S)cc1 (stereo not given) | – |
